Consider 1 molecule from ChEMBL document CHEMBL1140079, “Discovery of orally bioavailable cathepsin S inhibitors for the reversal of neuropathic pain” (J Med Chem, 2008).

Molecules are shown by their SMILES.

Data set [1] is filed under the species Rattus norvegicus. Briefly: Reversal of neuropathic mechanical hyperalgesia in Wistar rat sciatic nerve ligation model with cathepsin S glycine 137 mutation. It counts as functional, organism-based. The procedure, abridged:
(§1)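 Partial sciatic nerve ligation in Wistar rats genotyped as 137Gly cathepsin S, with established mechanical hyperalgesia. Oral dosing in 0.5% methylcellulose/water; repeat regimen twice daily for 5 days, paw withdrawal thresholds 3 h post-dose. 6 animals/group; % reversal of hyperalgesia, mean ± SEM; ANOVA with Tukey's HSD versus vehicle.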

A short description of data set [2]: Terminal elimination half life in Sprague-Dawley rat at 1 mg/kg, iv by LC/MS analysis. Also on record: dose 1 mg/kg, route intravenous. The following applies: in vivo. It counts as ADME, organism-based. The procedure, abridged:
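Male Sprague-Dawley rats dosed orally at 3 mg/kg as a suspension and intravenously at 1 mg/kg as a bolus. Plasma levels quantified by LC/MS. Oral AUC and Cmax dose-normalized to 1 mg/kg. Means ± SD of three individual experiments.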

The subject of data set [3] is Rattus norvegicus. Kind of data set: Reversal of neuropathic mechanical hyperalgesia in Wistar rat sciatic nerve ligation model assessed as paw withdrawal threshold at 30 mg/kg, po administered twice daily for 5 days after 3 hrs. It counts as functional. The procedure, abridged:
as §1

A further data set has as its target Dipeptidyl peptidase 1 (Homo sapiens, UniProt P53634). Kind of data set: Inhibition of human cathepsin C.
For data set [4], the species on record is Homo sapiens. Kind of data set: Selectivity for human recombinant cathepsin S over human cathepsin B.
The species named for data set [5] is Homo sapiens. Kind of data set: Selectivity for human recombinant cathepsin S over human cathepsin C.
For another data set, the target named is T1, Pro-cathepsin H (Homo sapiens, UniProt P09668).
T1 sequence (P09668 whole entry): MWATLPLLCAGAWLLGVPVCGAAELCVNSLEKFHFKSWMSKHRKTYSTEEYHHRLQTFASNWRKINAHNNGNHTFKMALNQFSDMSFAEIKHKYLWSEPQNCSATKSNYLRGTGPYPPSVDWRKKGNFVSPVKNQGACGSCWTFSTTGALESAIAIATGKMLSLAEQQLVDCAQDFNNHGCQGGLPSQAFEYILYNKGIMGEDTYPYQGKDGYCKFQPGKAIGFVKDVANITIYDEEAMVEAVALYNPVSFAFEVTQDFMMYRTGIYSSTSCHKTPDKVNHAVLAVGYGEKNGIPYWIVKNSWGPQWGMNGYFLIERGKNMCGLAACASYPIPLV
Kind of data set: Inhibition of human cathepsin H.

The target in the next data set is T2, Cytochrome P450 1A2 (Homo sapiens, UniProt P05177).
T2 sequence (P05177 whole entry): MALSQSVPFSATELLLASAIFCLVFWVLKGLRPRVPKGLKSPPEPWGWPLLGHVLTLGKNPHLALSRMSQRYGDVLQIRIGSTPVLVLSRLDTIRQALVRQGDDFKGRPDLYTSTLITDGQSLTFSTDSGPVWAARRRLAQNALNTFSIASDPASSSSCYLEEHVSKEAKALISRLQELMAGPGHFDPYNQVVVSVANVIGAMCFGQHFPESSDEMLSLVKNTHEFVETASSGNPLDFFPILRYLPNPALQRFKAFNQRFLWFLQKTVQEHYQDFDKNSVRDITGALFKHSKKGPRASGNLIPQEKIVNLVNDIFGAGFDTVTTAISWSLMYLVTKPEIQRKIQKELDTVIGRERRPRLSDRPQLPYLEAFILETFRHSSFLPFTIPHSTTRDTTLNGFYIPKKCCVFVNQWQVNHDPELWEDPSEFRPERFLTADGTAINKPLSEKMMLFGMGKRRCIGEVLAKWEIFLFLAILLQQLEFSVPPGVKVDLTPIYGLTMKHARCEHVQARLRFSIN
Kind of data set: Inhibition of CYP1A2 at 10 uM. The format is ADME. An outline of the steps:
(§2)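 Tested against a panel of cytochrome P450 enzymes at a maximum concentration of 10 µM.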

Data set [6] can be described thus: Inhibition of rat cathepsin S glycine 137 mutant by fluorescence assay. An outline of the steps:
(§3)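 Recombinant rat cathepsins K, L, S (137Gly and 137Cys forms) and mouse cathepsin S in a fluorescence assay. Substrates: Z-Phe-Arg-MCA for K and L, Z-Leu-Leu-Arg-MCA for S. IC50 reported as means ± SD of three experiments.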

Another data set has as its target Cytochrome P450 2C9 (Homo sapiens, UniProt P11712). Kind of data set: Inhibition of CYP2C9 at 10 uM. It counts as ADME. An outline of the steps:
as §2

A further data set concerns the target Cathepsin S (Mus musculus, UniProt O70370). Briefly: Inhibition of mouse cathepsin S by fluorescence assay. The procedure, abridged:
as §3

Another data set addresses Cathepsin B (Homo sapiens, UniProt P07858). Briefly: Inhibition of human cathepsin B.
The species named for data set [7] is Rattus norvegicus. Kind of data set: Selectivity for rat cathepsin S glycine 137 mutant over rat cathepsin B. An outline of the steps:
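Recombinant rat cathepsins in a fluorescence assay with MCA substrates: Z-Leu-Leu-Arg-MCA for cathepsin S (137Gly form), Z-Phe-Arg-MCA for K and L, and Z-Arg-Arg-MCA for B. IC50 values were taken as means ± SD of three experiments, and selectivity was compared from the IC50 values against the S enzyme and each other cathepsin.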

Data set [8] in a line: Inhibition of human cathepsin X.

Sequence of Cytochrome P450 2C9 (P11712 whole entry): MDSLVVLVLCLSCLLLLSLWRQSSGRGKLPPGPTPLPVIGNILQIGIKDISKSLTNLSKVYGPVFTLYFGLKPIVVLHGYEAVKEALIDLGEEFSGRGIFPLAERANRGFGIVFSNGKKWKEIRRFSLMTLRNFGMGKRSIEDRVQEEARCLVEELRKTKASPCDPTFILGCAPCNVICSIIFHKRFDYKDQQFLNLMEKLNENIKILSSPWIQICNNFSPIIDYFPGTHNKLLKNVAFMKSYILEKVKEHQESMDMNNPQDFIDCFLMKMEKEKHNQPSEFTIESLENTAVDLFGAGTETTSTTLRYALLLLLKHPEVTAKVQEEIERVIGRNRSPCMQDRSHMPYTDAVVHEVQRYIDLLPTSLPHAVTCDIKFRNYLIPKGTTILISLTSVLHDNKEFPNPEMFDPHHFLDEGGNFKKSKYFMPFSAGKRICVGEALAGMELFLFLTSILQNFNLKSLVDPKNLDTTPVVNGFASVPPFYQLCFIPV
Sequence of Cathepsin S (O70370 whole entry): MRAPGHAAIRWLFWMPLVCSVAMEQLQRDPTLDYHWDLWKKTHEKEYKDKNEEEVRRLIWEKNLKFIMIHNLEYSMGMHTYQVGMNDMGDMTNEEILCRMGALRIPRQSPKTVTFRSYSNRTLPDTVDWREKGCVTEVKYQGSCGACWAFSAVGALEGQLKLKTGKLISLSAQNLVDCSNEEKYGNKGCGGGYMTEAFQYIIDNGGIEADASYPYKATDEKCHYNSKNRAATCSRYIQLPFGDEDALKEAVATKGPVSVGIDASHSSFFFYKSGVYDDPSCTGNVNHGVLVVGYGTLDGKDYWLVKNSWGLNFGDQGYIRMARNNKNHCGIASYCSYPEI
Sequence of Dipeptidyl peptidase 1 (P53634 25-134 limits assumed): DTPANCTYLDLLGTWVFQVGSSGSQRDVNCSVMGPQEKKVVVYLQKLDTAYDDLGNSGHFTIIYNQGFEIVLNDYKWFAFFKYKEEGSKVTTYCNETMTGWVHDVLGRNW
Sequence of Dipeptidyl peptidase 1 (P53634 231-394 limits assumed): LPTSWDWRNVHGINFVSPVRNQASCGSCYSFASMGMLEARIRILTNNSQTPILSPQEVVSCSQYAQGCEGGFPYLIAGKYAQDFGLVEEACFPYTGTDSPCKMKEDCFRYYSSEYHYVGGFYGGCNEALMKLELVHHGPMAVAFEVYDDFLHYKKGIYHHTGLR
Sequence of Dipeptidyl peptidase 1 (P53634 395-463 limits assumed): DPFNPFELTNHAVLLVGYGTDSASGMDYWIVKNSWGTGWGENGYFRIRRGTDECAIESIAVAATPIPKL

Take `CC(=O)N1CCN(c2ccc(OCc3cc4cnc(C#N)nc4n3CCC3CCC(F)(F)CC3)cc2)CC1`: the Activity result was “Dose-dependent effect” in the data set filed under Rattus norvegicus [1]; 40% with Rattus norvegicus [3]; above 100 in the data set listed under Homo sapiens [4]; above 100 in the data set filed under Homo sapiens [5]; “Not Active” at Cytochrome P450 1A2; “Not Active” on Cytochrome P450 2C9. In addition, in the data set filed under Rattus norvegicus [7], the Activity was above 100. Besides, the half-life (as a rule, how long it takes for the measured level to halve) in [2] was 42 min. In addition, the values for the Ki (on Dipeptidyl peptidase 1; on Pro-cathepsin H; in data set [8]) were above 10 µM, above 10 µM and 0.65 µM, respectively. Besides, the IC50 (as a rule, the point on the concentration scale where inhibition reaches its midpoint) in data set [6] was 0.028 µM; against Cathepsin S it was 0.02 µM; against Cathepsin B it was above 30 µM.
